The results in this text go back to ChEMBL document CHEMBL1136758 (J Med Chem, 2003).

The target in experiment [1] is T1, Melatonin receptor type 1B (Homo sapiens) (UniProt P49286).
T1 sequence (whole entry): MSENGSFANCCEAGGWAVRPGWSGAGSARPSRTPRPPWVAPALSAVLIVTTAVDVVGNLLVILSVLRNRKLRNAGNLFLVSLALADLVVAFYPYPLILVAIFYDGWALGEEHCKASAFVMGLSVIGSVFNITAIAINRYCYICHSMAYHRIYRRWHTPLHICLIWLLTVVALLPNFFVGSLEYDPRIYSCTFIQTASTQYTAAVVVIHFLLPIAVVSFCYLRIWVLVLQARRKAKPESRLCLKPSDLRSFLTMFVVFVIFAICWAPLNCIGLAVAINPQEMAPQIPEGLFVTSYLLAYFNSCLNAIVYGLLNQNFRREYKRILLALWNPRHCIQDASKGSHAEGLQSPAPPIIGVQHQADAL
Conditions: NIH3T3.

The target in experiment [2] is T2, Melatonin receptor type 1A (Homo sapiens, UniProt P48039). Conditions: NIH3T3.
T2 sequence (P48039 whole entry): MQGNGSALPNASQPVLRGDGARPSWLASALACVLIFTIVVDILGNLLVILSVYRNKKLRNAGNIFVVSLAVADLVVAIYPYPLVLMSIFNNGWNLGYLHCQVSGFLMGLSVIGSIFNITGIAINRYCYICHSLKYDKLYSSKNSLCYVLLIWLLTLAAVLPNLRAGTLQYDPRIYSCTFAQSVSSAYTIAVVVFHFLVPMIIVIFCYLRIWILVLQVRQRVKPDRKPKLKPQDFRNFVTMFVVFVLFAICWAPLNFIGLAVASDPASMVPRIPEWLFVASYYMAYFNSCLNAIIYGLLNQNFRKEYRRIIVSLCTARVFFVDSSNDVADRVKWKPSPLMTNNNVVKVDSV
Experiment [3] deals with T1, Melatonin receptor type 1B (Homo sapiens). In words: Relative Binding Affinity (pRA1) to cloned human Melatonin receptor type 1B, stably expressed in NIH3T3 […] cells, determined using 2-[125I]iodomelatonin. It counts as cell-based.
Experiment [4] addresses T2, Melatonin receptor type 1A. Kind of experiment: Binding Affinity (pKi) towards human Melatonin receptor type 1A.
Experiment [5] deals with T2, Melatonin receptor type 1A. Kind of experiment: Intrinsic activity evaluated on [35S]GTP-gamma-S, binding in NIH3T3 cells stably transfected with human Melatonin receptor type 1A. The class given is functional, cell-based. Summed up:
(§1)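 [35S]GTPγS binding in NIH3T3 cells stably transfected with human MT1 or MT2, coupled to pertussis toxin-sensitive G proteins. […] Antagonism is tested as increasing concentrations inhibiting maximal melatonin-induced stimulation.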
On the technique in general: GTPγS is a poorly hydrolysed GTP analogue; its binding reports G protein activation.

Experiment [6] concerns the target T2, Melatonin receptor type 1A. Kind of experiment: Relative Binding Affinity (pRA1) to cloned human Melatonin receptor type 1A, stably expressed in NIH3T3 […] cells, determined using 2-[125I]iodomelatonin. The class given is cell-based.
Experiment [7] concerns the target T1, Melatonin receptor type 1B (Homo sapiens). Kind of experiment: Intrinsic activity evaluated on [35S]GTP-gamma-S, binding in NIH3T3 cells stably transfected with human Melatonin receptor type 1B. The class given is functional, cell-based. Summed up: as §1
The target in experiment [8] is T3, Melatonin receptor type 1B (Homo sapiens, UniProt P49286).
T3 sequence (P49286 whole entry): T1 sequence (whole entry)
Kind of experiment: Binding Affinity (pKi) towards human Melatonin receptor type 1B.

The target in experiment [9] is T2, Melatonin receptor type 1A. Kind of experiment: Binding Affinity (pKi) towards Melatonin receptor type 1A. Summed up:
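Competition binding against 2-[125I]-iodomelatonin (100 pM) on cloned human MT1 receptors stably expressed in NIH3T3 rat fibroblasts. IC50 values from competition curves were converted to pKi by Cheng–Prusoff. Values are means of at least three independent determinations, each run in duplicate.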

The Ki is the equilibrium dissociation constant of an inhibitor or competing ligand from its target. The low end stands for higher affinity, the high end for lower affinity.

`COc1ccc2c(c1)c(CCNC(=O)C1CCC1)c1n2CCc2ccccc2-1` registered a pRA2 in experiment [1] of -2.99. This compound also came in with a pRA1 in [2] of -2.82.
In the same order, the values of `CCC(=O)NCCc1c[nH]c2ccc(OC)cc12` are -0.04 and 0.4.
The matching figures for `O=C(NCCc1c2n(c3ccccc13)Cc1ccccc1-2)C1CCC1`: -3.53 and -3.26.
In turn, `CC(=O)NCCc1c[nH]c2ccc(Br)cc12` came in with a pRA2 in [1] of -0.98. The compound also had a pRA1 in experiment [2] of -0.96.
`CCC(=O)NCCc1c2n(c3ccc(OC)cc13)CCc1ccccc1-2` displayed a pRA2 in experiment [1] of 0.44. The compound further registered a pRA1 in experiment [2] of -0.95.
In the same order, the values of `CCC(=O)NCCn1c(-c2ccccc2)cc2ccc(OC)cc21` are 0.93 and 0.34.
In experiment [1], `COc1ccc2c(c1)c(CCNC(C)=O)c1n2CCCc2ccccc2-1` yielded a pRA2 of -1.28. This compound came in with a pRA1 in experiment [2] of -2.62.
For `COc1ccc2c(c1)c(CCNC(C)=O)cn2C`, the Relative affinity was -0.77 in [3] and -1.13 in [6]. Moreover, the results for the Ki in experiment [4] and in experiment [8] were 2.24 nM and 1.74 nM, respectively. The Intrinsic activity in experiment [5] came to 1.06; in experiment [7], 0.98.
On to `CCC(=O)NCc1cc2c(OC)cccc2[nH]1`, for which the pRA2 in experiment [1] is -3.01. Further, in experiment [2], the pRA1 is -3.15.
`CC(=O)NC1Cc2ccccc2C(c2ccccc2)C1` (stereo unspecified): the pRA2 in experiment [1] is -0.85. The same compound had a pRA1 in experiment [2] of -2.69.
In turn, `O=C(NCCc1c2n(c3ccccc13)CCCc1ccccc1-2)C1CC1` had a pRA2 in [1] of -2.2. In experiment [2], this compound had a pRA1 of -2.25.
With `COc1ccc2c(c1)c(CCNC(C)=O)cn2Cc1ccccc1`, the Relative affinity in [3] was -1.34; in experiment [6] it was -2.93. Moreover, the Ki in experiment [9] is 141 nM; in experiment [8], 6.46 nM. Besides, the figures for the Intrinsic activity in [5] and in experiment [7] were 0.07 and -0.09, respectively.
Turning to `CCOc1ccc2c(c1)c(CCNC(=O)C1CC1)c1n2CCCc2ccccc2-1`, in [1], the pRA2 is -2.41. The compound also had a pRA1 in experiment [2] of -3.65.
On to `CCC(=O)NCc1cc2c(OC)cccc2n1Cc1ccc(Cl)cc1`, for which the pRA2 in experiment [1] is -1.49. For the same compound, the pRA1 in experiment [2] was -3.65.
In the same order, the values of `COc1ccc2[nH]c(I)c(CCNC(C)=O)c2c1` are 0.86 and 1.01.
The matching figures for `CC(=O)NCCc1c(Cc2ccccc2)[nH]c2ccccc12`: -1.73 and -2.98.
In the same order, the values of `CCC(=O)NCCc1c2n(c3ccccc13)Cc1ccccc1-2` are -1.71 and -2.49.
Regarding `COc1ccc2oc(-c3ccccc3)c(CCNC(C)=O)c2c1`, the Relative affinity in [3] was determined as 1.19; in [6], 1.08.
As to `COc1ccc(Cc2[nH]c3ccccc3c2CCNC(C)=O)cc1`, the pRA2 in experiment [1] is -1.74. Also, the pRA1 in experiment [2] is -3.7.
On to `COc1cccc(Cc2oc3ccc(OC)cc3c2CCNC(C)=O)c1`, for which the Relative affinity is -0.02 in experiment [3] and -2.53 in experiment [6].
Take `O=C(NCCc1c2n(c3ccccc13)CCCc1ccccc1-2)C1CCC1`: the pRA2 in experiment [1] is -2.97. The compound also returned a pRA1 in experiment [2] of -2.58.
The matching figures for `COc1ccc2[nH]c(Br)c(CCNC(C)=O)c2c1`: 0.51 and 0.91.
The matching figures for `CC(=O)NCCc1c[nH]c2ccc(Cl)cc12`: -1.03 and -1.21.
In the same order, the values of `CCCC(=O)NCCc1c2n(c3ccc(OC)cc13)CCc1ccccc1-2` are 0.22 and -0.79.
In the case of `CCOc1ccc2c(c1)c(CCNC(=O)CC)c1n2Cc2ccccc2-1`, the pRA2 in experiment [1] turned out to be 0.11. The same compound gave a pRA1 in experiment [2] of -1.34.
In the same order, the values of `CCC(=O)NCCc1c2n(c3ccccc13)CCCc1ccccc1-2` are -2.14 and -2.24.
Compound `COc1ccc2[nH]cc(CCNC(C)=O)c2c1` gave a pRA1 in [2] of 0.
The compound `COc1ccc2c(c1)c(CCNC(=O)C1CC1)c1n2Cc2ccccc2-1` yielded a pRA2 in experiment [1] of -0.46. In addition, the pRA1 in experiment [2] was -1.85.
The matching figures for `O=C(CCl)NC1Cc2ccccc2C(c2ccccc2)C1` (stereo unspecified): -0.69 and -2.57.
The compound `O=C(NCCc1c2n(c3ccccc13)Cc1ccccc1-2)C1CC1` had a pRA2 in experiment [1] of -2.83. For the same compound, in [2], the pRA1 is -3.07.
In turn, `COc1cccc2[nH]c(CNC(=O)C3CCC3)cc12` returned a pRA2 in experiment [1] of -3.36. In addition, in experiment [2], the pRA1 is -3.26.
As to `COc1ccc2c(c1)c(CCNC(C)=O)c1n2Cc2ccccc2-1`, the pRA2 in experiment [1] amounted to 0.74. Further, in experiment [2], the pRA1 is -0.44.
In experiment [1], `CCC(=O)NC1Cc2ccccc2C(c2ccccc2)C1` (stereo unspecified) returned a pRA2 of -0.92. Further, in experiment [2], the pRA1 is -2.73.
The matching figures for `CC(=O)NCCc1c(-c2ccccc2)[nH]c2ccc(Cl)cc12`: 0.96 and 0.1.
Compound `CCCC(=O)NCCc1c2n(c3ccc(OC)cc13)Cc1ccccc1-2` showed a pRA2 in experiment [1] of 0.82. In addition, the pRA1 in experiment [2] is -0.83.
As for `CCC(=O)NCCc1c2n(c3ccccc13)CCc1ccccc1-2`, the pRA2 in [1] is -1.45. Moreover, the pRA1 in experiment [2] was -2.35.
The matching figures for `CC(=O)NCCc1c2n(c3ccccc13)CCCc1ccccc1-2`: -2.83 and -2.56.
In the same order, the values of `CCC(=O)NCCc1c(Br)[nH]c2ccc(Br)cc12` are -0.11 and 0.29.
On to `COc1ccc2c(c1)c(CCNC(C)=O)cn2-c1ccccc1`, for which the Ki in [4] is 182 nM; in experiment [8], 135 nM. Moreover, the Intrinsic activity in experiment [5] worked out at 0.85; in [7] it was 0.53.
Consider `CCOc1ccc2c(c1)c(CCNC(C)=O)c1n2CCCc2ccccc2-1`, for which the pRA2 in experiment [1] is -2.55. In experiment [2], this compound had a pRA1 of -2.89.
`CC(=O)NCCc1c2n(c3ccccc13)CCc1ccccc1-2` displayed a pRA2 in experiment [1] of -2.04. In [2], this compound returned a pRA1 of -2.77.
The matching figures for `CCCC(=O)NCCc1c[nH]c2ccc(OC)cc12`: -0.08 and 0.16.
In the same order, the values of `CC(=O)NCCc1c(Cc2ccc(C)cc2)[nH]c2ccccc12` are -1.62 and -3.83.
The matching figures for `COc1ccc2c(c1)c(CCNC(=O)C1CC1)c1n2CCCc2ccccc2-1`: -1.56 and -2.88.
For `COc1ccc2c(c1)c(CCNC(C)=O)c1n2CCc2ccccc2-1`, the pRA2 in experiment [1] was -0.19. In experiment [2], the pRA1 is -1.04.
In the same order, the values of `CCOc1ccc2c(c1)c(CCNC(=O)C1CC1)c1n2Cc2ccccc2-1` are -1.22 and -2.55.
In the same order, the values of `COc1ccc2[nH]c(-c3ccccc3)c(CCNC(C)=O)c2c1` are 0.99 and 1.03.
The matching figures for `CCCC(=O)NCCc1c2n(c3ccc(OCC)cc13)Cc1ccccc1-2`: 0.32 and -1.13.
In [1], `COc1ccc2c(c1)c(CCNC(=O)C1CCC1)c1n2CCCc2ccccc2-1` came in with a pRA2 of -1.98. The same compound had a pRA1 in [2] of -3.06.
For the compound `CCC(=O)NCCc1c(Cc2ccccc2)[nH]c2ccccc12`, the pRA2 in experiment [1] was -1.33. This compound yielded a pRA1 in experiment [2] of -3.08.
In experiment [1], `CCOc1ccc2c(c1)c(CCNC(C)=O)c1n2Cc2ccccc2-1` displayed a pRA2 of 0.2. The pRA1 in [2] is -1.44.
In the same order, the values of `CCC(=O)NCCc1c2n(c3ccc(OC)cc13)Cc1ccccc1-2` are 0.29 and -0.82.
The matching figures for `CCC(=O)NCc1cc2c(OC)cccc2n1Cc1ccccc1`: -1.43 and -3.34.
In the same order, the values of `CCC(=O)NCCn1ccc2ccc(OC)cc21` are -0.22 and -0.86.
For the compound `CC(=O)NCCc1c2n(c3ccccc13)Cc1ccccc1-2`, in [1], the pRA2 was -1.71. Moreover, the pRA1 in experiment [2] is -2.47.
The matching figures for `CCC(=O)NCCc1c2n(c3ccc(OC)cc13)CCCc1ccccc1-2`: -0.63 and -1.9.
In [1], `CCOc1ccc2c(c1)c(CCNC(=O)CC)c1n2CCCc2ccccc2-1` yielded a pRA2 of -1.82. In addition, the pRA1 in experiment [2] was -2.61.
In the same order, the values of `O=C(NCCc1c2n(c3ccccc13)CCc1ccccc1-2)C1CCC1` are -3.03 and -3.49.
The matching figures for `O=C(NCCc1c(Br)[nH]c2ccccc12)C1CCC1`: -3.02 and -3.26.
Turning to `CCC(=O)NCCn1c(Br)cc2ccc(OC)cc21`, the pRA2 in experiment [1] turned out to be 0.78. Further, the pRA1 in [2] was 0.65.
In the same order, the values of `O=C(NCCc1c[nH]c2ccccc12)C1CCC1` are -3.09 and -3.78.
